According to ChEMBL document CHEMBL2331505, “Synthesis of quinoline derivatives: discovery of a potent and selective phosphodiesterase 5 inhibitor for the treatment of Alzheimer's disease” (Eur J Med Chem, 2013):

What was measured:
[1] = target: cGMP-specific 3',5'-cyclic phosphodiesterase (Homo sapiens, UniProt O76074); experiment: Inhibition of PDE5 (unknown origin) using FAM-cGMP as substrate after 60 mins by fluorescence assay
Homo sapiens [2] = organism: Homo sapiens; experiment: Selectivity ratio of IC50 for PDE1 (unknown origin) to IC50 for PDE5 (unknown origin)
Homo sapiens [3] = organism: Homo sapiens; experiment: Selectivity ratio of IC50 for PDE11 (unknown origin) to IC50 for PDE5 (unknown origin)
Mus musculus [4] = experiment: Inhibition of PDE5 in C57Bl6 mouse assessed as increase in electric shock-induced hippocampal cGMP level measured per mg of protein at 3 mg/kg, ip administered 30 mins prior to electric shock induction measured after 1 min (reference value: 0.41 0.028 pmol); assay type: functional, Hippocampus; settings: route intraperitoneal
How it was run: (§1)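 Male and female C57Bl6 mice, 2–3 months old, 20–25 g, received 3 mg/kg i.p. in 2% DMSO/2% Tween or vehicle alone. Foot shock was given 30 min later. Mice were killed 10 s, 1 min or 3 min after shock and the hippocampus was snap-frozen. cGMP was measured by enzyme immunoassay in duplicate and normalised to BCA protein; n=3 per group.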

[5] = Ratio of Cmax in mouse brain to Cmax in mouse plasma; assay type: ADME, cell-free
How it was run: (§2)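 Male BALB/c mice given 50 mg/kg p.o. in 0.05% methylcellulose aqueous solution. Blood (retro-orbital, heparin) and brain taken at 0, 0.25, 0.5, 1.0, 2.0 and 4.0 h, three mice per time point. Plasma and methanol brain homogenate extracted with internal standard and quantified by LC/MS/MS (peak area ratio, weighted linear regression). Ratio is brain over plasma parameter.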

Homo sapiens [6] = organism: Homo sapiens; experiment: Selectivity ratio of IC50 for PDE3 (unknown origin) to IC50 for PDE5 (unknown origin)
Hippocampus [7] = experiment: (§3) Reversal of post synaptic dysfunction in APP/PS1 transgenic mouse hippocampal assessed as increase in theta burst-induced long term potentiation at 50 nM incubated 10 mins prior to theta burst induction measured after 2 hrs for 5 mins by electrophysiological assay (reference value: 145.84 7.78%); assay type: functional
How it was run: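 Transverse hippocampal slices (400 μm) from APP/PS1 mice were kept in an interface chamber at 29 °C and perfused with aerated ACSF, pH 7.4. Compound (50 nM) was bath-applied for 10 min before tetanus. CA1 fEPSP slopes were expressed as % of baseline, averaged over the last 5 min of a 2 h recording.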

Phosphodiesterase 3 = Phosphodiesterase 3 (Homo sapiens, UniProt Q14432+Q13370); experiment: Inhibition of PDE3 (unknown origin) using FAM-cGMP and FAM-cAMP as substrate after 60 mins by fluorescence assay; assay type: protein assay
Phosphodiesterase 8 = Phosphodiesterase 8 (Homo sapiens, UniProt O95263+O60658); experiment: Inhibition of PDE8 (unknown origin) using FAM-cAMP as substrate after 60 mins by fluorescence assay; assay type: protein assay
Mus musculus [8] = experiment: Reversal of contextual fear memory deficit in amyloid beta42-infused mouse assessed as increase in freezing behavior at 3 to 10 mg/kg, po administered immediately post electric shock measured after 24 hrs (reference value: 10%); assay type: functional; settings: dose mg/kg 3-10
How it was run: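 Aβ42 (200 nM, 1 μl over 1 min) or vehicle was infused bilaterally into the dorsal hippocampus through cannulas implanted 6–8 days earlier under Avertin. Infusion was 15 min before foot-shock training. Compound was given at 3 or 10 mg/kg p.o. immediately after training. Freezing was scored for 5 min in the same chamber 24 h later.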

Phosphodiesterase 6 = experiment: Inhibition of PDE6 (unknown origin) using FAM-cGMP as substrate after 60 mins by fluorescence assay; assay type: protein assay, Homo sapiens
Mus musculus [9] = experiment: Reversal of post synaptic dysfunction in APP/PS1 transgenic mouse assessed as increase in theta burst-induced long term potentiation at 3 mg/kg/day, ip administered 3 weeks measured after 9 to 12 weeks […] (reference value: 112.29 9.12%); assay type: functional; settings: route intraperitoneal
[10] = Cmax in mouse brain at 50 mg/kg, po; assay type: ADME, organism-based; design: dose 50 mg/kg, route oral
How it was run: (§4)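 Male BALB/c mice dosed once orally at 50 mg/kg in 0.05% aqueous methylcellulose. Blood (retro-orbital, heparin) and brain were taken at 0, 0.25, 0.5, 1, 2 and 4 h, three mice per time point. Plasma and methanol brain homogenate were extracted with methanol plus internal standard and analysed by LC/MS/MS. Quantitation used analyte/internal standard peak-area ratios with weighted (1/x2) linear regression.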

Mus musculus [11] = experiment: Inhibition of PDE5 in C57Bl6 mouse assessed as increase in electric shock-induced hippocampal cGMP level measured per mg of protein at 3 mg/kg, ip administered 30 mins prior to electric shock induction measured after 3 mins (reference value: 0.46 0.0385 pmol); assay type: functional, Hippocampus; settings: route intraperitoneal; how it was run: as §1
Phosphodiesterase 7 = Phosphodiesterase 7 (Homo sapiens, UniProt Q13946+Q9NP56); experiment: Inhibition of PDE7 (unknown origin) using FAM-cAMP as substrate after 60 mins by fluorescence assay; assay type: protein assay
Phosphodiesterase 1 = Phosphodiesterase 1 (Homo sapiens, UniProt P54750+Q01064+Q14123); experiment: Inhibition of PDE1 (unknown origin) using FAM-cGMP and FAM-cAMP as substrate after 60 mins by fluorescence assay; assay type: protein assay
Homo sapiens [12] = organism: Homo sapiens; experiment: Selectivity ratio of IC50 for PDE6 (unknown origin) to IC50 for PDE5 (unknown origin)
Hippocampus [13] = experiment: as §3, with “of amyloid beta42-induced” for “of”, “in” for “in APP/PS1 transgenic”, “60 mins” for “2 hrs”, “144.65 9.99%)” for “145.84 7.78%)”; assay type: functional
Homo sapiens [14] = organism: Homo sapiens; experiment: Selectivity ratio of IC50 for PDE9 (unknown origin) to IC50 for PDE5 (unknown origin)
[15] = Ratio of AUC (0 to t) in mouse brain to AUC (0 to t) in mouse plasma; assay type: ADME, cell-free; how it was run: as §2
Plasma [16] = experiment: Tmax in mouse plasma at 50 mg/kg, po; assay type: ADME, organism-based; design: dose 50 mg/kg, route oral; settings: in vivo; how it was run: as §4
Plasma [17] = experiment: AUC (0 to infinity) in mouse plasma at 50 mg/kg, po; assay type: ADME, organism-based; design: time infinity, dose 50 mg/kg, route oral; settings: in vivo; how it was run: as §4
Brain [18] = experiment: AUC (0 to infinity) in mouse brain at 50 mg/kg, po; assay type: ADME, organism-based; design: dose 50 mg/kg, route oral, time infinity; settings: in vivo; how it was run: as §4
Brain [19] = experiment: Tmax in mouse brain at 50 mg/kg, po; assay type: ADME, organism-based; design: dose 50 mg/kg, route oral; settings: in vivo; how it was run: as §4
[20] = target: High affinity cGMP-specific 3',5'-cyclic phosphodiesterase 9A (Homo sapiens, UniProt O76083); experiment: Inhibition of PDE9 (unknown origin) using FAM-cGMP as substrate after 60 mins by fluorescence assay
Mus musculus [21] = experiment: Inhibition of PDE5 in C57Bl6 mouse assessed as increase in electric shock-induced hippocampal cGMP level measured per mg of protein at 3 mg/kg, ip administered 30 mins prior to electric shock induction measured after 10 secs (reference value: 0.318 0.0145 pmol); assay type: functional, Hippocampus; settings: route intraperitoneal; how it was run: as §1
Brain [22] = experiment: AUC (0 to t) in mouse brain at 50 mg/kg, po; assay type: ADME, organism-based; design: dose 50 mg/kg, route oral; settings: in vivo; how it was run: as §4
Homo sapiens [23] = organism: Homo sapiens; experiment: Selectivity ratio of IC50 for PDE2 (unknown origin) to IC50 for PDE5 (unknown origin)
[24] = target: cAMP and cAMP-inhibited cGMP 3',5'-cyclic phosphodiesterase 10A (Homo sapiens, UniProt Q9Y233); experiment: Inhibition of PDE10 (unknown origin) using FAM-cGMP and FAM-cAMP as substrate after 60 mins by fluorescence assay
Homo sapiens [25] = organism: Homo sapiens; experiment: Selectivity ratio of IC50 for PDE10 (unknown origin) to IC50 for PDE5 (unknown origin)
[26] = target: Dual 3',5'-cyclic-AMP and -GMP phosphodiesterase 11A (Homo sapiens, UniProt Q9HCR9); experiment: Inhibition of PDE11 (unknown origin) using FAM-cGMP and FAM-cAMP as substrate after 60 mins by fluorescence assay
Phosphodiesterase 4 = Phosphodiesterase 4 (Homo sapiens, UniProt P27815+Q08499+Q07343+Q08493); experiment: Inhibition of PDE4 (unknown origin) using FAM-cAMP as substrate after 60 mins by fluorescence assay; assay type: protein assay
Mus musculus [27] = experiment: Reversal of contextual fear memory deficit in APP/PS1 transgenic mouse assessed as increase in freezing behavior at 3 mg/kg, ip after 3 weeks (reference value: 10%); assay type: functional; settings: route intraperitoneal
Brain [28] = experiment: Mean residence time in mouse brain at 50 mg/kg, po; assay type: ADME, organism-based; design: dose 50 mg/kg, route oral; settings: in vivo; how it was run: as §4
Homo sapiens [29] = organism: Homo sapiens; experiment: Selectivity ratio of IC50 for PDE8 (unknown origin) to IC50 for PDE5 (unknown origin)
Plasma [30] = experiment: Mean residence time in mouse plasma at 50 mg/kg, po; assay type: ADME, organism-based; design: dose 50 mg/kg, route oral; settings: in vivo
Plasma [31] = experiment: Cmax in mouse plasma at 50 mg/kg, po; assay type: ADME, organism-based; design: dose 50 mg/kg, route oral; settings: in vivo; how it was run: as §4
Homo sapiens [32] = organism: Homo sapiens; experiment: Selectivity ratio of IC50 for PDE4 (unknown origin) to IC50 for PDE5 (unknown origin)
Mus musculus [33] = experiment: Reversal of contextual fear memory deficit in APP/PS1 transgenic mouse assessed as increase in freezing behavior at 3 mg/kg/day, ip administered 3 weeks measured after 9 to 12 weeks […] (reference value: 10%); assay type: functional; settings: route intraperitoneal
[34] = target: cGMP-dependent 3',5'-cyclic phosphodiesterase (Homo sapiens, UniProt O00408); experiment: Inhibition of PDE2 (unknown origin) using FAM-cGMP and FAM-cAMP as substrate after 60 mins by fluorescence assay
Homo sapiens [35] = organism: Homo sapiens; experiment: Selectivity ratio of IC50 for PDE7 (unknown origin) to IC50 for PDE5 (unknown origin)
Plasma [36] = experiment: AUC (0 to t) in mouse plasma at 50 mg/kg, po; assay type: ADME, organism-based; design: dose 50 mg/kg, route oral; settings: in vivo; how it was run: as §4
[37] = Ratio of AUC (0 to infinity) in mouse brain to AUC (0 to infinity) in mouse plasma; assay type: ADME, cell-free; how it was run: as §2

Chain of High affinity cGMP-specific 3',5'-cyclic phosphodiesterase 9A (O76083 whole entry): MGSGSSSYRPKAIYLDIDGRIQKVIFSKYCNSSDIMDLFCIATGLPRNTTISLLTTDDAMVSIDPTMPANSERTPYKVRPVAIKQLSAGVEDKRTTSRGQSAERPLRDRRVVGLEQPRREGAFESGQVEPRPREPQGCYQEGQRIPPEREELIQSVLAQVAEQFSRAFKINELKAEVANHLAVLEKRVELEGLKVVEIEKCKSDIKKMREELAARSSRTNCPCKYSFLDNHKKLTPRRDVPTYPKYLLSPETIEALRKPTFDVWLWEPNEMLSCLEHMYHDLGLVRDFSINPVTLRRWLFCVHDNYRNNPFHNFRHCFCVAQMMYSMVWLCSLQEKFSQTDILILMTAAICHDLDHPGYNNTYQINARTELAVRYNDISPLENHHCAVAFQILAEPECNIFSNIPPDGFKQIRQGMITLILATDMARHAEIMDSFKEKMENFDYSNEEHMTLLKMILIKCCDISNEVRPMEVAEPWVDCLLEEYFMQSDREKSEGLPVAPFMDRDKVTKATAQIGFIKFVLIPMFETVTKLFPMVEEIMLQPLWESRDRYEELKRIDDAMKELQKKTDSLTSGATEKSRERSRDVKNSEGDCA
Chain of Dual 3',5'-cyclic-AMP and -GMP phosphodiesterase 11A (Q9HCR9 whole entry): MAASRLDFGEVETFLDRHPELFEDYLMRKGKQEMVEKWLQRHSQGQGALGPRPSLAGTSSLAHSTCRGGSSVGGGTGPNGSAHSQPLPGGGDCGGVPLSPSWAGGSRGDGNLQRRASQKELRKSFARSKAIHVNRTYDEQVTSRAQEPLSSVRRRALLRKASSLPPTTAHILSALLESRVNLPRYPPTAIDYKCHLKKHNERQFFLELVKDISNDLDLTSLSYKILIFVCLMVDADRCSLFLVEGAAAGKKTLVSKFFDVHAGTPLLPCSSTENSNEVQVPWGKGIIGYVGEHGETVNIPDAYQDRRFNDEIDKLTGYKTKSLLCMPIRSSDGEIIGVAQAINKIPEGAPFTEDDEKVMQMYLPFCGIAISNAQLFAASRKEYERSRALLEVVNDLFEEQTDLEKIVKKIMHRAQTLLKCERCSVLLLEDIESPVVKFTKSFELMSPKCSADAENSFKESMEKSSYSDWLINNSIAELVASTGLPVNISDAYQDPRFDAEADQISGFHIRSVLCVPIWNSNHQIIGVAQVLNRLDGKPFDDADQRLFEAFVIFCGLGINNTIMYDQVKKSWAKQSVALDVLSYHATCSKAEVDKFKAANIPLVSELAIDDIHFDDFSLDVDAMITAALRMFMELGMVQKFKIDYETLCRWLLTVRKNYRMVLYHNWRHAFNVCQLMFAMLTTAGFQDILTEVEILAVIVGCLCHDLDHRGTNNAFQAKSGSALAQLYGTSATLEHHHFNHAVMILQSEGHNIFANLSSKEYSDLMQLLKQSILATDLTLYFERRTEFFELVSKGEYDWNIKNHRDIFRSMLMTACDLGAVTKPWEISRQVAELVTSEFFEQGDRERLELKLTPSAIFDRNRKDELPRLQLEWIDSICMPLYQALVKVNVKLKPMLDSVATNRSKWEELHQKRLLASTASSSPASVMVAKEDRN
Chain of cAMP and cAMP-inhibited cGMP 3',5'-cyclic phosphodiesterase 10A (Q9Y233 whole entry): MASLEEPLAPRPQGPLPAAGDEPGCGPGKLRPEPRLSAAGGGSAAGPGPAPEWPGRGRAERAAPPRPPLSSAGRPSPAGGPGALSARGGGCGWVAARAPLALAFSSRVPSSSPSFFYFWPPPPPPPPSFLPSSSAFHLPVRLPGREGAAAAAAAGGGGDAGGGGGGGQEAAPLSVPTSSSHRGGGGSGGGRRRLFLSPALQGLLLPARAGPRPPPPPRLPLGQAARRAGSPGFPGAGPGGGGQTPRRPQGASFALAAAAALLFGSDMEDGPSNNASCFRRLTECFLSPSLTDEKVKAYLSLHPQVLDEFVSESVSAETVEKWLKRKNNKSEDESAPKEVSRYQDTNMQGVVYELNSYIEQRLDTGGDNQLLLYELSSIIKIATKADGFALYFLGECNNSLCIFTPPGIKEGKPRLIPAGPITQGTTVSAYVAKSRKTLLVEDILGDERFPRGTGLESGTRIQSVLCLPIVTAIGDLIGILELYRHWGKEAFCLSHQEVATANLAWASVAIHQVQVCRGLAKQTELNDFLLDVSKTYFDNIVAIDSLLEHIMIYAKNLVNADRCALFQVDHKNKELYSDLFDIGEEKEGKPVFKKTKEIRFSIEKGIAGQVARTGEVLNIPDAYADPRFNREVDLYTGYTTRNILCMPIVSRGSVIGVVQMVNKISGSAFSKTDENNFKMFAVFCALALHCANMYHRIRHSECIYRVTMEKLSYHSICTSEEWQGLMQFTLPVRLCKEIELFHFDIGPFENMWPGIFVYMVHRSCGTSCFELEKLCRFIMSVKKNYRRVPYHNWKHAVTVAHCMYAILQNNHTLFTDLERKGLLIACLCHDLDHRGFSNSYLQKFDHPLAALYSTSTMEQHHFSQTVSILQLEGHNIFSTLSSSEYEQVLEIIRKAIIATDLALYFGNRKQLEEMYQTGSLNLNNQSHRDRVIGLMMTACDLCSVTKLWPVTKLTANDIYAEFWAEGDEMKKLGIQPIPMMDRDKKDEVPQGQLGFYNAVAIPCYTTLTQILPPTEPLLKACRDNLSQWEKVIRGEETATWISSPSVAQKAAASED
Chain of cGMP-dependent 3',5'-cyclic phosphodiesterase (O00408 whole entry): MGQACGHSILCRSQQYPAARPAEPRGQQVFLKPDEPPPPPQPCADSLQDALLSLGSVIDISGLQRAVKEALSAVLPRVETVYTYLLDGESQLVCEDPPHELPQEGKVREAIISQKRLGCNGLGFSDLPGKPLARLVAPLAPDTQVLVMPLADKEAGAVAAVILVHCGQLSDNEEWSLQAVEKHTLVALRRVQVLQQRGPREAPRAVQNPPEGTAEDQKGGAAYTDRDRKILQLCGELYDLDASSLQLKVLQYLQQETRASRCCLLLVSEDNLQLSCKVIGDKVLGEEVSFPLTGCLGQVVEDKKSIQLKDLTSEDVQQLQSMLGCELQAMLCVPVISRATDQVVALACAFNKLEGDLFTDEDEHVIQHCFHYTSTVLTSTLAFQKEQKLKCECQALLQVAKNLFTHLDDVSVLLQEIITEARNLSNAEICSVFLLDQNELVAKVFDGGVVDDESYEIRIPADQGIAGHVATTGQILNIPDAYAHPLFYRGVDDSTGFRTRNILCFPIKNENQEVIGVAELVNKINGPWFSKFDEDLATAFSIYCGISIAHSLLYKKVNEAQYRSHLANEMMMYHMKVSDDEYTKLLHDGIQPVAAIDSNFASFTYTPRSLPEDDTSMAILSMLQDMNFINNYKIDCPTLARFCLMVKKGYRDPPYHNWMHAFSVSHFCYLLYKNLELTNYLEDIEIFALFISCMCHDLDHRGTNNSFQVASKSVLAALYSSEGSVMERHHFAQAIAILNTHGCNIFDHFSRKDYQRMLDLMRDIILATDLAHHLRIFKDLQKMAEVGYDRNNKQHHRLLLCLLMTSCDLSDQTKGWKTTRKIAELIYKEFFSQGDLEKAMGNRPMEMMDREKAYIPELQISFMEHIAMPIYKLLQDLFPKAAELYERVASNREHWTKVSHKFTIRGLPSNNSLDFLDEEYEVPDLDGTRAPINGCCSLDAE

`CCNc1cc(C#N)cc2c(NCc3ccc(OC)c(Cl)c3)c(CO)cnc12` showed an IC50 [1] of 0.015 µM.
With `COc1ccc(CNc2c(CO)cnc3c(N4CCOCC4)cc(C#N)cc23)cc1Cl` the IC50 [1] was 0.00063 µM.
`COc1ccc(CNc2c(CO)cnc3c(NC4CC4)cc(C#N)cc23)cc1Cl` gave an IC50 [1] of 0.0041 µM.
For `COc1ccc(CNc2c(CO)cnc3c(C4CC4)cc(C#N)cc23)cc1Cl`, the Ratio IC50 (Homo sapiens [2]) was greater than 10000, the Ratio IC50 (Homo sapiens [3]) was greater than 10000 and the Activity (Mus musculus [4]) was 0.69 pmol. The Ratio [5] was 0.38, the Ratio IC50 (Homo sapiens [6]) was greater than 10000 and the Activity (Hippocampus [7]) was 180.85%. It also gave an IC50 (Phosphodiesterase 3) greater than 10 µM, an IC50 (Phosphodiesterase 8) greater than 10 µM and an Activity (Mus musculus [8]) of 30%. It also gave an IC50 (Phosphodiesterase 6) of 0.339 µM, an Activity (Mus musculus [9]) of 180.9% and a Cmax [10] of 385 ng/g. For the same compound, the Activity (Mus musculus [11]) was 0.89 pmol, the IC50 (Phosphodiesterase 7) was greater than 10 µM and the IC50 (Phosphodiesterase 1) was greater than 10 µM. It also gave a Ratio IC50 (Homo sapiens [12]) of 1260, an Activity (Hippocampus [13]) of 192.63% and a Ratio IC50 (Homo sapiens [14]) greater than 10000. For the same compound, the “Ratio AUC” value [15] was 0.41, the Tmax (Plasma [16]) was 0.5 h and the AUC (Plasma [17]) was 1133 ng·h/mL. It also gave an AUC (Brain [18]) of 420 ng·h/g, a Tmax (Brain [19]) of 0.5 h and an IC50 [20] greater than 10 µM. For the same compound, the Activity (Mus musculus [21]) was 0.83 pmol, the AUCt (Brain [22]) was 418 ng·h/g and the Ratio IC50 (Homo sapiens [23]) was greater than 10000. It also gave an IC50 [24] greater than 10 µM, a Ratio IC50 (Homo sapiens [25]) greater than 10000 and an IC50 [26] greater than 10 µM. The IC50 (Phosphodiesterase 4) was greater than 10 µM, the Activity (Mus musculus [27]) was 30% and the MRT (Brain [28]) was 1.66 h. The Ratio IC50 (Homo sapiens [29]) was greater than 10000, the MRT (Plasma [30]) was 1.61 h and the Cmax (Plasma [31]) was 1022 ng/mL. It also gave a Ratio IC50 (Homo sapiens [32]) greater than 10000, an Activity (Mus musculus [33]) of 30% and an IC50 [34] greater than 10 µM. The Ratio IC50 (Homo sapiens [35]) was greater than 10000, the AUCt (Plasma [36]) was 1014 ng·h/mL and the “Ratio AUC” value [37] was 0.37.
